In ChEMBL document CHEMBL3822411, “Non-Substrate Based, Small Molecule Inhibitors of the Human Isoprenylcysteine Carboxyl Methyltransferase” (Medchemcomm, 2016):
pIC50: −log10 of the molar value.

Key:
[1] = biological target: Protein-S-isoprenylcysteine O-methyltransferase (Homo sapiens, UniProt O60725); experiment: Inhibition of human isoprenylcysteine carboxyl methyltransferase expressed in yeast His10myc3N-Icmt membranes using AFC substrate and [14C]-SAM and incubated for 30 mins by liquid scintillation counting based methyltransferase vapor diffusion assay; format: cell membranes
Summary of the method: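 Crude yeast membranes (5 µg) in Tris-HCl 100 mM pH 7.4 with AFC 10 µM and [14C]-SAM 60 µM, compound at increasing concentrations, 5% DMSO; 37 °C 30 min, stopped with NaOH/SDS. Released radioactivity captured on filter paper over 2.5 h and counted. IC50 from specific activity (pmol/mg/min) versus concentration; three separate experiments in duplicate.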

[2] = Growth inhibition of human MIAPaCa2 cells expressing K-Ras G12C mutant after 5 days by MTT assay; format: functional, cell-based; settings: MIA PaCa-2, 120 h
Summary of the method: (§1)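 MTT read-out; 1,000 cells per well seeded the day before, then medium replaced with inhibitor at increasing concentrations, 0.5% DMSO constant; 5 days at 37 °C. MTT (5 mg/mL solution) added for a further 4 h, formazan dissolved in DMSO, absorbance at 590 nm; mean absorbance per concentration plotted.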

[3] = Growth inhibition of human PANC1 cells expressing K-Ras G12D mutant after 5 days by MTT assay; format: functional, cell-based; settings: PANC-1, 120 h; summary of the method: as §1

Protein-S-isoprenylcysteine O-methyltransferase, sequence (O60725 whole entry, the tested form may be a part): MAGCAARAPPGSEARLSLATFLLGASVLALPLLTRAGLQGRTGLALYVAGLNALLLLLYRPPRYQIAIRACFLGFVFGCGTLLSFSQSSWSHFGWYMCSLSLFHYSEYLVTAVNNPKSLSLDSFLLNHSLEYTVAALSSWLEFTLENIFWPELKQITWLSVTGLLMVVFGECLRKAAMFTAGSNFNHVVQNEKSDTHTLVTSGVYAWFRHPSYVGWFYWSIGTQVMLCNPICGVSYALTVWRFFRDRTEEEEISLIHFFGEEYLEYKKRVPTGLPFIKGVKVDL

## COC(=O)CCSC/C=C(\C)CCn1cc(CCc2ccc(-c3ccccc3)cc2)nn1
[1]
  pIC50: 6.40

## c1csc(C(=C2CCOCC2)c2ccc3ccccc3c2)c1
[2]
  pIC50: 4.50
[3]
  pIC50: 4.11

## Oc1c(C(c2cccs2)C2CCOCC2)ccc2ccccc12 (stereo not drawn)
[1]
  pIC50: 4.74

## Oc1c(C(=C2CCOCC2)c2cccs2)ccc2ccccc12
[1]
  pIC50: 5.11

## c1ccc(C(=C2CCOCC2)c2cccs2)cc1
[1]
  pIC50: < 4.30

## Oc1c(C(c2cccs2)C2CCOCC2)ccc2cccnc12 (stereo not drawn)
[1]
  pIC50: 4.85

## OC(c1ccccc1)(c1cccs1)C1CCOCC1 (stereo not drawn)
[1]
  pIC50: < 4.30

## CN1CCC(C(c2ccc3ccccc3c2)c2cccs2)CC1 (stereo not drawn)
[1]
  pIC50: < 4.30

## c1ccc(C(=C2CCOCC2)c2ccc3ccccc3c2)cc1
[1]
  pIC50: < 4.30

## O=C(c1ccc2ccccc2c1)C1CCOCC1
[1]
  pIC50: < 4.30

## c1ccc2cc(CC3CCOCC3)ccc2c1
[1]
  pIC50: < 4.30

## c1csc(C(c2ccc3ccccc3c2)C2CCNCC2)c1 (stereo not drawn)
[1]
  pIC50: < 4.30
